From ChEMBL document CHEMBL1126310, “Affinity probes for the avermectin binding proteins” (J Med Chem, 1992)
≈ marks a conversion by molar mass, not a printed value.

Key:
Type in all cases: functional
Caenorhabditis elegans [1] = test: Compound was evaluated for the binding affinity for Caenorhabditis elegans avermectin using Caenorhabditis elegans membrane homogenates using [3H]IVM as radioligand
Method in brief: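 C. elegans worms washed with 50 mM HEPES pH 7.4, homogenized; 1000g supernatant spun at 28 000g, pellet resuspended to about 12.5 μg protein/mL. Membranes (1.0 mL) incubated with [3H]-IVM (22,23-ditritioivermectin) at 22 °C for 45 min with and without analogs. Filtration over GF/B filters, rinse with cold HEPES containing 0.25% Triton X-100, scintillation counting; IC50 reported.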

Artemia salina = test: Compound was evaluated for the biological activity by (Artemia salina) brine shrimp immobilization assay
Method in brief: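 Compounds dissolved at 1 mg/mL in acetonitrile, tested in duplicate as 2-fold serial dilutions in acetonitrile across a row. Brine shrimp added in 0.20 mL brine per well. Immobilization scored by microscope after 6 h at room temperature; IC100 reported.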

Caenorhabditis elegans [2] = test: Compound was evaluated for the biological activity by Caenorhabditis elegans motility assay.
Method in brief: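 About 100 worms per tube, rinsed and resuspended in Krebs bicarbonate buffer pH 7.4. Compounds in DMSO, final 1% DMSO in 500 μL. After 16 h at 22 °C, motility scored by microscope; percentage of immotile worms determined at several concentrations per compound.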

Row | Compound | IC50 (Caenorhabditis elegans [1]) | IC100 (Artemia salina) | ED50 (Caenorhabditis elegans [2]) | EC50 (Caenorhabditis elegans [2]; read-out: ED50 (the source's name)) | IC50 (Caenorhabditis elegans [1]; Caenorhabditis elegans, 45 min)
1 | IVERMECTIN [listing 1 of 2 here] | 0.1 nM |  |  |  | 
2 | IVERMECTIN [listing 2 of 2 here] |  | 430 ng/mL | 7 ng/mL |  | 
3 | CCC(C)[C@H]1O[C@]2(CC[C@@H]1C)C[C@@H]1C[C@@H](C/C=C(\C)C(OCOCCN3CC3)[C@@H](C)/C=C/C=C3\COC4[C@H](O)C(C)=C[C@@H](C(=O)O1)[C@]34O)O2 (stereo partly specified) |  | 3470 ng/mL |  | 0.048 µg/mL (≈ 0.07 µM) | 5 nM
